ChEMBL document CHEMBL4007431, “Systematic variation of the benzenesulfonamide part of the GluN2A selective NMDA receptor antagonist TCN-201” (Eur J Med Chem, 2017)
pIC50: −log10 of the molar value. Calls of active or inactive are those of the source. No cut-off for these calls is given here.

Each compound was assayed against Glutamate NMDA receptor; Grin1/Grin2b (Rattus norvegicus) (UniProt P35439+Q00960) (assay: Antagonist activity at rat GluN1A/GluN2B receptor expressed in Xenopus laevis oocytes assessed as inhibition of glutamate/glycine-induced channel current at 10 uM at -70 mV holding potential by two electrode voltage clamp method).
Format: cell-based
How it was run: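 Oocytes were injected with GluN1a and GluN2B cRNA and recorded by TEVC with glutamate/glycine activation. Compounds tested at 10 µM, n = 5. One-way ANOVA with Tukey post hoc test.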

Row | SMILES | inhibition
1 | O=C(NNC(=O)c1ccc(CNS(=O)(=O)c2cccc(Br)c2)cc1)c1ccccc1 | inactive
2 | O=C(NNC(=O)c1ccc(CNS(=O)(=O)c2ccc(F)c(Cl)c2)cc1)c1ccccc1 | inactive

What follows are compounds tested against T1, Glutamate NMDA receptor; Grin1/Grin2a (Rattus norvegicus) (UniProt P35439+Q00959) (assay: Potency index, ratio of TCN-201 IC50 to compound IC50 for rat GluN1A/GluN2A receptor expressed in Xenopus laevis oocytes).
Format: cell-based

Row | SMILES | Ratio IC50
3 | O=C(NNC(=O)c1ccc(CNS(=O)(=O)c2cccc(Br)c2)cc1)c1ccccc1 | 2.5

The compounds below were run against Glutamate NMDA receptor; Grin1/Grin2a (Rattus norvegicus, UniProt P35439+Q00959) (assay: Antagonist activity at rat GluN1A/GluN2A receptor expressed in Xenopus laevis oocytes assessed as inhibition of glutamate/glycine-induced channel current at -70 mV holding potential by two electrode voltage clamp method).
Format: cell-based
How it was run: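 Oocytes (stage V, defolliculated) coinjected with 0.8 ng GluN1a and 0.8 ng GluN2A cRNA. TEVC at room temperature, holding −70 mV, perfusion with Ba2+-Ringer (10 HEPES, 90 NaCl, 1 KCl, 1.5 BaCl2 mmol/L, pH 7.4). Currents evoked by glutamate plus glycine. Compounds diluted from 10 mM DMSO stocks into agonist solution, 1 nM to 10 µM final. n = 5 oocytes per concentration. Logistic fit with minimum 0% and maximum 100%; x0 taken as the half-maximal inhibition.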

Row | SMILES | pIC50
4 | O=C(NNC(=O)c1ccc(CNS(=O)(=O)c2cccc(Br)c2)cc1)c1ccccc1 | 6.69
5 | O=C(NNC(=O)c1ccc(CNS(=O)(=O)c2ccc(F)c(Cl)c2)cc1)c1ccccc1 | 6.29

These compounds were tested against T1, Glutamate NMDA receptor; Grin1/Grin2a (Rattus norvegicus) (assay: Antagonist activity at rat GluN1A/GluN2A receptor expressed in Xenopus laevis oocytes assessed as inhibition of glutamate/glycine-induced channel current at 500 nM at -70 mV holding potential by two electrode voltage clamp method relative to TCN-201).
Format: cell-based
How it was run: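 GluN1a/GluN2A-coinjected oocytes (0.8 ng of each cRNA) under TEVC at −70 mV and room temperature, perfused with Ba2+-Ringer at pH 7.4. 10 µM (S)-glutamate and 10 µM glycine open the channel. Compound at 500 nM final (from 10 mM DMSO stock) in agonist solution. Current inhibition compared with the lead. At least five oocytes each. One-way ANOVA with Tukey post hoc test.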

Row | SMILES | fold change (FC)
6 | O=C(NNC(=O)c1ccc(CNS(=O)(=O)c2cccc(F)c2)cc1)c1ccccc1 | 0.818
7 | O=C(NNC(=O)c1ccc(CNS(=O)(=O)c2cccc(Br)c2)cc1)c1ccccc1 | 1.27
8 | O=C(NNC(=O)c1ccc(CNS(=O)(=O)c2ccccc2)cc1)c1ccccc1 | 0.351
9 | COc1cccc(S(=O)(=O)NCc2ccc(C(=O)NNC(=O)c3ccccc3)cc2)c1 | -0.062
10 | O=C(NNC(=O)c1ccc(CNS(=O)(=O)c2ccccc2Cl)cc1)c1ccccc1 | -0.092
11 | O=C(NNC(=O)c1ccc(CNS(=O)(=O)c2ccc(F)cc2)cc1)c1ccccc1 | 0.103
12 | Cc1cccc(S(=O)(=O)NCc2ccc(C(=O)NNC(=O)c3ccccc3)cc2)c1 | 0.28
13 | O=C(NNC(=O)c1ccc(CNS(=O)(=O)c2cccc(Cl)c2)cc1)c1ccccc1 | 1.21
14 | O=C(NNC(=O)c1ccc(CNS(=O)(=O)c2ccccc2[N+](=O)[O-])cc1)c1ccccc1 | 0.397
15 | Nc1ccc(S(=O)(=O)NCc2ccc(C(=O)NNC(=O)c3ccccc3)cc2)cc1 | 0.379
16 | O=C(NNC(=O)c1ccc(CNS(=O)(=O)c2ccc(Br)cc2)cc1)c1ccccc1 | 0.315
17 | O=C(NNC(=O)c1ccc(CNS(=O)(=O)c2ccccc2Br)cc1)c1ccccc1 | 0.045
18 | O=C(NNC(=O)c1ccc(CNS(=O)(=O)c2cccc(I)c2)cc1)c1ccccc1 | 1.19
19 | O=C(NNC(=O)c1ccc(CNS(=O)(=O)c2cccs2)cc1)c1ccccc1 | 0.529
20 | O=C(NNC(=O)c1ccc(CNS(=O)(=O)c2ccc(I)cc2)cc1)c1ccccc1 | 0.051
21 | O=C(NNC(=O)c1ccc(CNS(=O)(=O)c2cccnc2)cc1)c1ccccc1 | 0.151
22 | O=C(NNC(=O)c1ccc(CNS(=O)(=O)c2cccc([N+](=O)[O-])c2)cc1)c1ccccc1 | 0.161
23 | O=C(NNC(=O)c1ccc(CNS(=O)(=O)c2ccc([N+](=O)[O-])cc2)cc1)c1ccccc1 | 0.002
24 | N#Cc1cccc(S(=O)(=O)NCc2ccc(C(=O)NNC(=O)c3ccccc3)cc2)c1 | 0.151
25 | O=C(O)c1ccc(S(=O)(=O)NCc2ccc(C(=O)NNC(=O)c3ccccc3)cc2)cc1 | 0.283
26 | O=C(NNC(=O)c1ccc(CNS(=O)(=O)c2ccc(Cl)cc2)cc1)c1ccccc1 | 0.279
27 | O=C(NNC(=O)c1ccc(CNS(=O)(=O)c2ccccc2F)cc1)c1ccccc1 | 0.019
